Results: ChEMBL document CHEMBL4038273, “MAO enzymes inhibitory activity of new benzimidazole derivatives including hydrazone and propargyl side chains” (Eur J Med Chem, 2017)
pIC50: −log10 of the molar value.

Columns and labels:
[1] = test system: Salmonella typhimurium; test: Genotoxicity in Salmonella typhimurium TA98 assessed as increase in number of revertants at 0.156 mg/ml in presence of aroclor-1254-induced Sprague-Dawley rat liver microsomal S9 fraction by Ames-MPF assay relative to baseline; format: toxicity; settings: salmonella enterica subsp. enterica serovar typhimurium, microsomes
Outline: (§1)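 AmesMPF 98/100 fluctuation format with S. typhimurium TA98 (frameshift) and TA100 (base-pair substitution), run with and without S9. Compounds were made up in DMSO at 0.156–5 mg/mL, six levels; solvent control was 4% DMSO. With S9, positive controls were 2-aminoanthracene at 1 µg/mL (TA98) and 2.5 µg/mL (TA100). Wells turned yellow by pH drop were scored positive. Fold over baseline is mean positive wells divided by (zero-dose mean + 1 SD). Student's t-test, p<0.05.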

[2] = test system: Salmonella typhimurium; test: Genotoxicity in Salmonella typhimurium TA98 assessed as increase in number of revertants at 2.5 mg/ml in absence of aroclor-1254-induced Sprague-Dawley rat liver microsomal S9 fraction by Ames-MPF assay relative to baseline; format: toxicity; settings: salmonella enterica subsp. enterica serovar typhimurium, microsomes; outline: as §1
[3] = test system: Salmonella typhimurium; test: Genotoxicity in Salmonella typhimurium TA98 assessed as increase in number of revertants at 0.625 mg/ml in absence of aroclor-1254-induced Sprague-Dawley rat liver microsomal S9 fraction by Ames-MPF assay relative to baseline; format: toxicity; settings: salmonella enterica subsp. enterica serovar typhimurium, microsomes; outline: as §1
[4] = test system: Salmonella typhimurium; test: Genotoxicity in Salmonella typhimurium TA100 assessed as increase in number of revertants at 0.625 mg/ml in absence of aroclor-1254-induced Sprague-Dawley rat liver microsomal S9 fraction by Ames-MPF assay relative to baseline; format: toxicity; settings: salmonella enterica subsp. enterica serovar typhimurium, microsomes; outline: as §1
[5] = target: T1, Amine oxidase [flavin-containing] A (Homo sapiens, UniProt P21397); test: Inhibition of recombinant human MAO-A expressed in baculovirus infected BTI insect cells using tyramine as substrate pretreated for 30 mins followed by substrate addition incubated for 30 mins measured at 5 mins interval by horse-radish peroxidase/amplex red-based fluorometric method
T1 sequence (P21397 whole entry): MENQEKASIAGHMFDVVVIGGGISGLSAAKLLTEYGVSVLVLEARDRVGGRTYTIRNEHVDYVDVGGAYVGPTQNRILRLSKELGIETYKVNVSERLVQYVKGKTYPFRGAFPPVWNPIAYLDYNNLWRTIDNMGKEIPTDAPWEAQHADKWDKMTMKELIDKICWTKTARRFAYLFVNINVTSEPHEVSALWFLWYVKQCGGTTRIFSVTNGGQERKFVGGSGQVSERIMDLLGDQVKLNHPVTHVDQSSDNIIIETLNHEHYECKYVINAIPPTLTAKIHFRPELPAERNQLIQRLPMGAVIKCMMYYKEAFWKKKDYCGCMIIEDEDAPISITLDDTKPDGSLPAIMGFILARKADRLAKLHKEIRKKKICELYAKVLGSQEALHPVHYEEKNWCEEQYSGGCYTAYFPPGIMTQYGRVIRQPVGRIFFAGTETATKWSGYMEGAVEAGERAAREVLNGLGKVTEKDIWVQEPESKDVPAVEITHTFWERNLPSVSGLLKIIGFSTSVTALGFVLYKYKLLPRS
Outline: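 Recombinant hMAO-A (0.5 U/mL stock) or hMAO-B (0.64 U/mL stock) in phosphate buffer, preincubated with inhibitor (solutions 10^-3 to 10^-9 M in 2% DMSO) for 30 min at 37°C. Background-subtracted against DMSO control; quadruplicate.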

[6] = target: T2, Amine oxidase [flavin-containing] B (Homo sapiens, UniProt P27338); test: Inhibition of recombinant human MAO-B expressed in baculovirus infected BTI insect cells using tyramine as substrate pretreated for 30 mins followed by substrate addition incubated for 30 mins measured at 5 mins interval by horse-radish peroxidase/amplex red-based fluorometric method; format: cell-based
T2 sequence (P27338 whole entry): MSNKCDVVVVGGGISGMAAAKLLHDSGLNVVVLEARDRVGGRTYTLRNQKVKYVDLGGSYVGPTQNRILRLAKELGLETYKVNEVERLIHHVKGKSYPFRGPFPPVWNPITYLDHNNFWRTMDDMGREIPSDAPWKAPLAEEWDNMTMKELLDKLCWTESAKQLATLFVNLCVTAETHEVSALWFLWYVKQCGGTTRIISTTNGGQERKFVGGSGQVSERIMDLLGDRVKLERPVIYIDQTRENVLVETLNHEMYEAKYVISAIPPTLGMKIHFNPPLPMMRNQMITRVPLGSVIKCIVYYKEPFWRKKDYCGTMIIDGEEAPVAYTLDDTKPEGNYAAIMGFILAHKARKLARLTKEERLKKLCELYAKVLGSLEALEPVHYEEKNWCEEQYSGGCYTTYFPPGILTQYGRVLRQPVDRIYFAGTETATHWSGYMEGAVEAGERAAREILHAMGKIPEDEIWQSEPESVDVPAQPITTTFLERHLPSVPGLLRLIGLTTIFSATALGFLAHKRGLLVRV

[7] = test system: Salmonella typhimurium; test: Genotoxicity in Salmonella typhimurium TA100 assessed as increase in number of revertants at 1.25 mg/ml in presence of aroclor-1254-induced Sprague-Dawley rat liver microsomal S9 fraction by Ames-MPF assay relative to baseline; format: toxicity; settings: salmonella enterica subsp. enterica serovar typhimurium, microsomes; outline: as §1
[8] = test system: Salmonella typhimurium; test: Genotoxicity in Salmonella typhimurium TA98 assessed as increase in number of revertants at 5 mg/ml in absence of aroclor-1254-induced Sprague-Dawley rat liver microsomal S9 fraction by Ames-MPF assay relative to baseline; format: toxicity; settings: salmonella enterica subsp. enterica serovar typhimurium, microsomes; outline: as §1
[9] = test system: Salmonella typhimurium; test: Genotoxicity in Salmonella typhimurium TA100 assessed as increase in number of revertants at 2.5 mg/ml in presence of aroclor-1254-induced Sprague-Dawley rat liver microsomal S9 fraction by Ames-MPF assay relative to baseline; format: toxicity; settings: salmonella enterica subsp. enterica serovar typhimurium, microsomes; outline: as §1
[10] = test system: Salmonella typhimurium; test: Genotoxicity in Salmonella typhimurium TA100 assessed as increase in number of revertants at 0.625 mg/ml in presence of aroclor-1254-induced Sprague-Dawley rat liver microsomal S9 fraction by Ames-MPF assay relative to baseline; format: toxicity; settings: salmonella enterica subsp. enterica serovar typhimurium, microsomes; outline: as §1
[11] = test system: Salmonella typhimurium; test: Genotoxicity in Salmonella typhimurium TA98 assessed as increase in number of revertants at 1.25 mg/ml in presence of aroclor-1254-induced Sprague-Dawley rat liver microsomal S9 fraction by Ames-MPF assay relative to baseline; format: toxicity; settings: salmonella enterica subsp. enterica serovar typhimurium, microsomes; outline: as §1
[12] = test system: Salmonella typhimurium; test: Genotoxicity in Salmonella typhimurium TA100 assessed as increase in number of revertants at 0.3125 mg/ml in absence of aroclor-1254-induced Sprague-Dawley rat liver microsomal S9 fraction by Ames-MPF assay relative to baseline; format: toxicity; settings: salmonella enterica subsp. enterica serovar typhimurium, microsomes; outline: as §1
[13] = test system: Salmonella typhimurium; test: Genotoxicity in Salmonella typhimurium TA100 assessed as increase in number of revertants at 0.3125 mg/ml in presence of aroclor-1254-induced Sprague-Dawley rat liver microsomal S9 fraction by Ames-MPF assay relative to baseline; format: toxicity; settings: salmonella enterica subsp. enterica serovar typhimurium, microsomes; outline: as §1
[14] = test system: Salmonella typhimurium; test: Genotoxicity in Salmonella typhimurium TA98 assessed as increase in number of revertants at 0.3125 mg/ml in absence of aroclor-1254-induced Sprague-Dawley rat liver microsomal S9 fraction by Ames-MPF assay relative to baseline; format: toxicity; settings: salmonella enterica subsp. enterica serovar typhimurium, microsomes; outline: as §1
[15] = test system: Salmonella typhimurium; test: Genotoxicity in Salmonella typhimurium TA98 assessed as increase in number of revertants at 2.5 mg/ml in presence of aroclor-1254-induced Sprague-Dawley rat liver microsomal S9 fraction by Ames-MPF assay relative to baseline; format: toxicity; settings: salmonella enterica subsp. enterica serovar typhimurium, microsomes; outline: as §1

`C#CCn1c(-c2ccc(C(=O)N/N=C/c3ccc(F)cc3)cc2)nc2ccccc21` was tested, and the “fold change (FC)” value [1] was 1.3, the “fold change (FC)” value [2] was 0.28 and the “fold change (FC)” value [3] was 0.23. The “fold change (FC)” value [4] was 0.69, the pIC50 [5] was 6.07 and the pIC50 [6] was 6.87. The “fold change (FC)” value [7] was 1.46, the “fold change (FC)” value [8] was 0.34 and the “fold change (FC)” value [9] was 1.88. For the same compound, the “fold change (FC)” value [10] was 1.15, the “fold change (FC)” value [11] was 2.13 and the “fold change (FC)” value [12] was 0.79. The “fold change (FC)” value [13] was 0.49, the “fold change (FC)” value [14] was 0.46 and the “fold change (FC)” value [15] was 2.95.
With `C#CCn1c(-c2ccc(C(=O)N/N=C/c3cccnc3)cc2)nc2ccccc21` the “fold change (FC)” value [1] was 0.35, the “fold change (FC)” value [2] was 0.4 and the “fold change (FC)” value [3] was 0.51. For the same compound, the “fold change (FC)” value [4] was 0.84, the pIC50 [5] was 5.02 and the pIC50 [6] was 7.12. The “fold change (FC)” value [7] was 0.33, the “fold change (FC)” value [8] was 0.46 and the “fold change (FC)” value [9] was 0.27. The “fold change (FC)” value [10] was 0.27, the “fold change (FC)” value [11] was 0.52 and the “fold change (FC)” value [12] was 0.99. The “fold change (FC)” value [13] was 0.27, the “fold change (FC)” value [14] was 0.74 and the “fold change (FC)” value [15] was 0.52.
